The record followed here is ChEMBL document CHEMBL2046365, “Total synthesis and antifungal activity of (2S,3R)-2-aminododecan-3-ol” (2012).

Converted amounts (≈) assume the structure as drawn.

Holding throughout (format): functional
Assay [1] has as its system Candida albicans. As to the kind of experiment: Antifungal activity against Candida albicans MTCC 3958 after 24 hrs by well diffusion method. In short, it runs like this: (§1)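 Well diffusion on Mueller-Hinton agar plates, each surface-seeded with 0.1 mL of an MTCC Candida reference strain suspension at 1.5 × 10⁸ cfu/mL (0.5 McFarland). Compound added to 6.0 mm cork-bored wells at 300–1.4 per well; methanol well as negative control. Plates incubated 24 h at 30 °C. MIC taken as the lowest concentration giving an inhibition zone. Duplicates, mean reported.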
In general terms: Agar diffusion results depend on both activity and mobility in agar.

Assay [2] relates to Candida parapsilosis. As to the kind of experiment: Antifungal activity against Candida parapsilosis MTCC 1744 after 24 hrs by well diffusion method. In short, it runs like this:
as §1

Assay [3] concerns Candida albicans. The assay is described as follows: Antifungal activity against Candida albicans MTCC 854 after 24 hrs by well diffusion method. In short, it runs like this:
as §1

In assay [4] the test system is Candida albicans. The assay is described as follows: Antifungal activity against Candida albicans. In outline: as §1
In assay [5] the test system is Nakaseomyces glabratus. As to the kind of experiment: Antifungal activity against Candida glabrata MTCC 3019 after 24 hrs by well diffusion method. In short, it runs like this: as §1
Assay [6] concerns Candida albicans. As to the kind of experiment: Antifungal activity against Candida albicans MTCC 183 after 24 hrs by well diffusion method. In short, it runs like this: as §1
For assay [7], the system named is [Candida] aaseri. As to the kind of experiment: Antifungal activity against Candida aaseri MTCC 1962 after 24 hrs by well diffusion method. In short, it runs like this: as §1
Assay [8] has as its system Nakaseomyces glabratus. As to the kind of experiment: Antifungal activity against Candida glabrata. In short, it runs like this:
as §1

Assay [9] has as its system Candida albicans. As to the kind of experiment: Antifungal activity against Candida albicans MTCC 7315 after 24 hrs by well diffusion method. In outline:
as §1

[10] abbreviates: Lodderomyces parapsilosis, MTCC 1744, 24 h.
Setting [11] is: Yamadazyma aaseri, MTCC 1962, 24 h.

By MIC is commonly meant the lowest concentration found to suppress growth. A high value points to a need for much substance. For the compound `CCCCCCCCC[C@@H](O)[C@H](C)N`, the minimum inhibitory concentration (MIC) in assay [1] (MTCC 3958, 24 h) was found to be 19.8 mg/L (≈ 98.3 µM); in assay [2] (setting [10]), 4.9 mg/L (≈ 24.3 µM); in assay [3] (MTCC 854, 24 h), 37.5 mg/L (≈ 186 µM); in assay [4] it was 0.7 mg/L (≈ 3.48 µM); in assay [5] (MTCC 3019, 24 h) it was 9.9 mg/L (≈ 49.2 µM); in assay [6] (MTCC 183, 24 h) it was 9.9 mg/L (≈ 49.2 µM). Moreover, the MIC in assay [7] (setting [11]) is 9.9 mg/L (≈ 49.2 µM); in [8] it was 30 mg/L (≈ 149 µM); in assay [9] (MTCC 7315, 24 h), 9.9 mg/L (≈ 49.2 µM).

As to `OC(Cn1cncn1)(Cn1cncn1)c1ccc(F)cc1F` [FLUCONAZOLE], the MIC in assay [1] (MTCC 3958, 24 h) came out at 75 mg/L (≈ 245 µM); in assay [2] (setting [10]) it was 18.8 mg/L (≈ 61.4 µM); in assay [3] (MTCC 854, 24 h) it was 37.5 mg/L (≈ 122 µM); in [5] (MTCC 3019, 24 h) it was 75 mg/L (≈ 245 µM); in assay [6] (MTCC 183, 24 h), 37.5 mg/L (≈ 122 µM); in assay [7] (setting [11]) it was 75 mg/L (≈ 245 µM). Also, inhibition of growth in assay [9] (MTCC 7315, 24 h) (MIC) required 37.5 mg/L (≈ 122 µM).

Turning to NYSTATIN, the minimum inhibitory concentration (MIC) in [1], in assay [2], in [3], in assay [5], in assay [6] and in assay [7] was 150 mg/L each time. Further, 150 mg/L was the least that counted as inhibitory in assay [9] (MIC).

Regarding `C[C@@H]1[C@H](O)[C@@H](C)/C=C/C=C/C=C/C=C/C=C/C=C/C=C/[C@H](O[C@@H]2O[C@H](C)[C@@H](O)[C@H](N)[C@@H]2O)C[C@@H]2O[C@](O)(C[C@@H](O)C[C@@H](O)[C@H](O)CC[C@@H](O)C[C@@H](O)CC(=O)O[C@H]1C)C[C@H](O)[C@H]2C(=O)O` [AMPHOTERICIN B], the MIC in assay [1] (MTCC 3958, 24 h) was 300 mg/L (≈ 325 µM); in [2] (setting [10]), 300 mg/L (≈ 325 µM); in [3] (MTCC 854, 24 h), 300 mg/L (≈ 325 µM); in [5] (MTCC 3019, 24 h), 300 mg/L (≈ 325 µM); in [6] (MTCC 183, 24 h), 300 mg/L (≈ 325 µM); in [7] (setting [11]) it was 300 mg/L (≈ 325 µM). In addition, the MIC in assay [9] (MTCC 7315, 24 h) turned out to be 300 mg/L (≈ 325 µM).

Take `Clc1ccc(COC(Cn2ccnc2)c2ccc(Cl)cc2Cl)c(Cl)c1` (configuration not stated) [MICONAZOLE]: the MIC in assay [1] (MTCC 3958, 24 h) was 9.9 mg/L (≈ 23.8 µM); in assay [2] (setting [10]), 9.9 mg/L (≈ 23.8 µM); in assay [3] (MTCC 854, 24 h), 9.9 mg/L (≈ 23.8 µM); in [5] (MTCC 3019, 24 h), 9.9 mg/L (≈ 23.8 µM); in [6] (MTCC 183, 24 h), 9.9 mg/L (≈ 23.8 µM); in assay [7] (setting [11]), 9.9 mg/L (≈ 23.8 µM). For the same compound, it took 9.9 mg/L (≈ 23.8 µM) to inhibit growth in assay [9] (MTCC 7315, 24 h) (MIC).
